Read-outs that look alike come from different tables or passages of the source.
How the values were obtained:
[1] = tested on: p53 levels in MM.1S cells; experiment: Meso Scale Discovery total p53 assay in MM.1S cells; format: cell-based; details: Homo sapiens, MM1.S, 4 h, read-out: MM.1S p53 EC50
Method in brief: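 MM.1S cells plated at 1×10⁶/well overnight, then exposed 4 h to test compound, 4-fold 9-point series spanning 20 µM to 0.0003 µM, or DMSO (0.1% final). Total p53 in whole-cell lysate measured by Meso Scale Discovery immunoassay kit. p53 signal plotted against concentration and fitted for EC50.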

[2] = tested on: 44 DUBs (DUBprofiler panel); experiment: DUB selectivity profiling; format: biochemical; details: 10 μM compound
RKO cells = experiment: RKO cell viability; format: cell-based; details: Homo sapiens, 72 h, read-out: RKO IC50
MV4-11 tumors = experiment: MV4-11 cell-line-derived xenograft mouse model; format: in vivo; details: for tumor growth inhibition: MV4-11 tumors, oral, 24 days
Method in brief: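 Female CB-17 SCID mice (6-9 wk, 18-23 g) implanted s.c. in right flank with 10×10⁶ MV4-11 cells in PBS/Matrigel 50/50. Oral gavage dosing; tumour and body weight twice weekly. Final-day urine collected at three intervals, diluted 1:50, mouse MIC-1 ELISA (OD450 minus OD570, standard curve). Tumours removed 4 h after last dose, RIPA-homogenised, p53 and p21 by Western blot.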

MM.1S cells [3] = experiment: MM.1S cell viability; format: cell-based, human
MM.1S cells [4] = experiment: MM.1S live-cell imaging; format: cell-based, human; details: 1 μM, 5 days
Method in brief: (§1)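 IncuCyte S3 real-time growth, 4× objective: MRC5 (EMEM + 10% FBS, 4,000 cells/well) or MM.1S (RPMI 1640 + 10% FBS, 24,000 cells/well) seeded overnight, then exposed to test compound, idasanutlin or DMSO. Images every 6 h for 120 h from treatment start; growth expressed as phase object confluence.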

p53 in MM.1S cells = experiment: Time course of p53 levels in MM.1S cells; format: cell-based, human; details: for maximum increase of p53 above DMSO-treated cells: time course 2-24 h
Method in brief: (§2)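 MM.1S cells (RPMI 1640, 10% FBS, 1% L-glutamine) treated with test compound and sampled over a time course. Lysis in RIPA 30 min at 4°C, centrifugal clarification, BCA normalisation, reducing SDS-PAGE and immunoblot for p53 and p21. Chemiluminescent detection, densitometric band quantification; signal relative to DMSO-treated cells, mean ± standard deviation.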

RKO-E6 cells = experiment: RKO-E6 cell viability; format: cell-based, human
recombinant human USP7 = recombinant human USP7 (Homo sapiens, UniProt Q93009); experiment: In vitro USP7 activity assay; format: biochemical
Sequence of recombinant human USP7 (Q93009 whole entry): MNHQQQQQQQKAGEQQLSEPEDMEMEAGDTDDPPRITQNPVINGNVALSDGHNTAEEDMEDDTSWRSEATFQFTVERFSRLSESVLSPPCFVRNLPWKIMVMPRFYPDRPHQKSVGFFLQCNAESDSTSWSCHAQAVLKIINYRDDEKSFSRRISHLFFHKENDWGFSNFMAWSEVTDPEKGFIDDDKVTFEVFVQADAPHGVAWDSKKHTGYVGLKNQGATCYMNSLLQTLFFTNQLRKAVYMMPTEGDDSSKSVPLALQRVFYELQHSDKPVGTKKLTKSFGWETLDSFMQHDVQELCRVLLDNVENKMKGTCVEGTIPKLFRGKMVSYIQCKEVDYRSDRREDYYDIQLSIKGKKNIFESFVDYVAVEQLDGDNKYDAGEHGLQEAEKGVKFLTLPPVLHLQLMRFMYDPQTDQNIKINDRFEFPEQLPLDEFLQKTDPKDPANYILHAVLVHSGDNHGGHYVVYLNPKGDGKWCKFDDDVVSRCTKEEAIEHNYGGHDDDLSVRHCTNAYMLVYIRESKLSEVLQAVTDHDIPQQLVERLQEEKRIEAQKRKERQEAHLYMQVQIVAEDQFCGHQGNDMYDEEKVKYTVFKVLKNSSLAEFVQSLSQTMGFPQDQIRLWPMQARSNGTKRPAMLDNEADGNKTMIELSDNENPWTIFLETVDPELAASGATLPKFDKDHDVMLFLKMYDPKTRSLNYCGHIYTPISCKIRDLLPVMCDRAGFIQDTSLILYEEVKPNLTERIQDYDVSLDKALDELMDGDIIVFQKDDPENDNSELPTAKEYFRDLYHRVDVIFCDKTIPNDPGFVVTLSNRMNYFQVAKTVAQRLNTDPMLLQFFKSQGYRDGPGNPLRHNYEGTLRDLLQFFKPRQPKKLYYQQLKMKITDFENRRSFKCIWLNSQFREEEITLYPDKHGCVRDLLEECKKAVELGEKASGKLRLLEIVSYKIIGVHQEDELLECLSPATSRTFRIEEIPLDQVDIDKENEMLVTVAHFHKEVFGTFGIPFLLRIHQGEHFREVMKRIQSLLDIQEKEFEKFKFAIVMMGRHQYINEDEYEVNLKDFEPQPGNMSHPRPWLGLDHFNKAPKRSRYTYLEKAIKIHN
Method in brief: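 Test compound, 4-fold 10-point series from 2.5 µM top, pre-incubated 30 min at room temperature with 167 pM Sf21-baculovirus-expressed human USP7 in 20 mM HEPES pH 7.3, 150 mM NaCl, 1 mM TCEP, 125 µg/mL BSA, 0.4% DMSO. Ubiquitin-rhodamine added to 160 nM final; reaction 90 min at room temperature, acetic acid stop. Fluorescence 485/520 nm. % inhibition vs DMSO and no-enzyme controls; IC50 from curve fit; triplicate.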

p21 in MM.1S cells = experiment: Time course of p21 levels in MM.1S cells; format: cell-based, human; details: time course 2-24 h
Method in brief: as §2

MM.1S tumors = experiment: MM.1S cell-line-derived xenograft mouse model; format: in vivo
Method in brief: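 Female CB-17 SCID mice (6-9 wk, 18-23 g) implanted s.c. in right flank with 5×10⁶ MM.1S cells in PBS/Matrigel 50/50. Randomised at mean tumour ~105 mm³; test compound by oral gavage; tumour and body weight measured twice weekly. Final-day urine at three intervals, diluted 1:50, mouse MIC-1 ELISA (OD450 minus OD570, standard curve). Tumours harvested 2 h post last dose, RIPA-homogenised, p53/p21 Western blot.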

MRC5 cells = experiment: MRC5 live-cell imaging; format: cell-based, human; details: 1 μM
Method in brief: as §1

p53 WT cell lines [5] = experiment: Cellular viability assays of p53 WT cell lines; format: cell-based; details: read-out: IC50 in cellular viability assays of p53 WT cell lines
MCL1 in OCI-AML3 cells = experiment: MCL1 levels in OCI-AML3 cells; format: cell-based, human; details: OCI-AML3, 1 μM each, 4 h, Western blot
Method in brief: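 OCI-AML-3 cells (RPMI 1640 + 20% FBS) exposed to test compound, venetoclax, or both co-dosed; sampled 4 h post treatment. RIPA lysis 30 min at 4°C, centrifugal clarification, BCA protein assay, reducing SDS-PAGE, immunoblot with extended-duration chemiluminescent substrate; bands quantified by densitometry. Mean ± standard deviation.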

p53 WT cell lines [6] = details: read-out: IC50 in cellular viability assays of p53 WT cell lines; cited from earlier work
[7] = MV4-11 CDX, 4 h post final dose, Western blot
[8] = MM.1S CDX, 2 h post final dose, Western blot

O=C1CCC(=O)N1Cc1cc2nccc(-c3cc(Cl)cc4c3N([C@@H]3CNC5(CCC5)C3)CCC4)c2s1 [FX1-5303, (S)-1-((7-(6-chloro-1-(5-azaspiro[3.4]octan-7-yl)-1,2,3,4-tetrahydroquinolin-8-yl)thieno[3,2-b]pyridin-2-yl)methyl)pyrrolidine-2,5-dione]
EC50 [1]: 5.6 nM | inhibition in a panel of 44 DUBs [2]: only USP7 was inhibited | IC50 (RKO cells): 3400 nM | p21 levels in tumors vs untreated mice (MV4-11 tumors; [7]): significantly higher | p53 levels in tumors (MV4-11 tumors; [7]): elevated | MIC-1 in urine (MV4-11 tumors; MV4-11 CDX, day 24, three time periods, ELISA): elevated levels | tumor growth inhibition (MV4-11 tumors; 30 mg/kg twice daily): 68% | tumor growth inhibition (MV4-11 tumors; 40 mg/kg twice daily): 72% | IC50 (MM.1S cells [3]; Homo sapiens, MM1.S, 72 h, read-out: MM.1S viability IC50): 15 nM | growth of the MM.1S cancer cell line (MM.1S cells [4]): fully inhibited growth | time of peak p53 levels after treatment (p53 in MM.1S cells): 2 to 6 h | p53 elevation after 24h of treatment (p53 in MM.1S cells): returns nearly to basal levels | maximum increase of p53 above DMSO-treated cells (p53 in MM.1S cells): approximately 3 fold | shift of IC50 in RKO-E6 cells relative to the parental RKO cell line (RKO-E6 cells): essentially unchanged | IC50 (recombinant human USP7): 0.29 nM | maximum increase of p21 above DMSO-treated cells (p21 in MM.1S cells): ~6 fold | p21 levels in tumors vs untreated mice (MM.1S tumors; [8]): significantly higher | p53 levels in tumors (MM.1S tumors; [8]): elevated | MIC-1 in urine (MM.1S tumors; MM.1S CDX, day 24, three time periods, ELISA): elevated levels | tolerability (MM.1S tumors; MM.1S and MV4-11 CDX mouse models, oral dosing): generally well-tolerated | tumor growth inhibition (MM.1S tumors; MM.1S tumors, 30 mg/kg twice daily, oral, 24 days): 95% | increase in cell confluency over the 5-day time course (MRC5 cells): increased monotonically | IC50 (p53 WT cell lines [5]): < 50 nM

CC1(C)CCC(CN2CCN(c3ccc(C(=O)NS(=O)(=O)c4ccc(NCC5CCOCC5)c([N+](=O)[O-])c4)c(Oc4cnc5[nH]ccc5c4)c3)CC2)=C(c2ccc(Cl)cc2)C1 [Venetoclax]
effect on MCL1 levels (MCL1 in OCI-AML3 cells): increase in MCL1 levels

COc1cc(C(=O)O)ccc1NC(=O)[C@@H]1N[C@@H](CC(C)(C)C)[C@](C#N)(c2ccc(Cl)cc2F)[C@H]1c1cccc(Cl)c1F [Idasanutlin, reference compound]
IC50 (RKO cells): 170 nM | inhibition of MM1.S cell viability compared with FX1-5303 (MM.1S cells [3]; three days, CTG): equipotently | growth of the MM.1S cancer cell line (MM.1S cells [4]): fully inhibited growth | p53 elevation after 24h of treatment (p53 in MM.1S cells): approximately 14 fold | maximum increase of p53 above DMSO-treated cells (p53 in MM.1S cells): approximately 20 fold | shift of IC50 in RKO-E6 cells relative to the parental RKO cell line (RKO-E6 cells): over 50 fold | maximum increase of p21 above DMSO-treated cells (p21 in MM.1S cells): ~80 fold | increase in cell confluency over the 5-day time course (MRC5 cells): less than 10%

CC(=O)c1cc([N+](=O)[O-])c(Sc2ccc(F)cc2F)s1 [P22077]
IC50 (p53 WT cell lines [6]): > 1000 nM

Source: PMC11059122 (iScience, 2024)
